# According to ChEMBL document CHEMBL4130374, “Discovery of 9H-purins as potential tubulin polymerization inhibitors: Synthesis, biological evaluation and structure-activity relationships” (Eur J Med Chem, 2017):
# Tests used:
# [1] = tested on: K562; assay: Antiproliferative activity against human K562 cells after 48 hrs by MTT assay; assay type: functional; details: K562, 48 h
# Summary of the method: (§1)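 Log-phase cells, harvested by trypsinization, seeded 24 h, then exposed to a range of compound concentrations for 48 h. Culture in RPMI 1640 with 4% FBS, penicillin/streptomycin, 37°C, 5% CO2. DMSO below 1% final; 5-Fu as positive control. Readout is MTT (0.5 mg/mL, 4 h), formazan dissolved in DMSO, absorbance at 570 nm. GI50 = 50% growth inhibition versus untreated cells; means ± SD of at least two independent experiments.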
# [2] = tested on: SH-SY5Y; assay: Antiproliferative activity against human SH-SY5Y cells after 48 hrs by MTT assay; assay type: functional; summary of the method: as §1
# [3] = tested on: AGS; assay: Antiproliferative activity against human AGS cells after 48 hrs by MTT assay; assay type: functional; summary of the method: as §1
# [4] = tested on: Tubulin (Sus scrofa); assay: Inhibition of pig brain tubulin polymerization at 10 uM by spectrophotometry relative to control
# [5] = tested on: AGS; assay: Cell cycle arrest in human AGS cells assessed as accumulation at G0/G1 phase at 50 nM after 24 hrs by propidium iodide staining based flow cytometry (reference value: 52.87%); assay type: functional
# Summary of the method: (§2)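 Cells washed twice in ice-cold PBS, fixed in ice-cold 70% ethanol, treated with 0.1 mg/mL RNase, stained with propidium iodide. Phase distribution determined by flow cytometry.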
# [6] = tested on: AGS; assay: Cell cycle arrest in human AGS cells assessed as accumulation at S phase at 50 nM after 24 hrs by propidium iodide staining based flow cytometry (reference value: 37.94%); assay type: functional; summary of the method: as §2
# [7] = tested on: AGS; assay: Cell cycle arrest in human AGS cells assessed as accumulation at G2/M phase at 50 nM after 24 hrs by propidium iodide staining based flow cytometry (reference value: 9.18%); assay type: functional; summary of the method: as §2
# [8] = Cytotoxicity against mouse HT22 cells after 48 hrs by MTT assay; assay type: cell-based, HT-22
# Summary of the method: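 MTT readout after 48 h exposure; CC50 is the 50% cytotoxic concentration, mean of three repeated experiments.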
# [9] = Selectivity ratio of GI50 for human K562 cells to GI50 for human SH-SY5Y cells; assay type: functional
# [10] = Selectivity ratio of GI50 for human AGS cells to GI50 for human SH-SY5Y cells; assay type: functional
# [11] = Selectivity index, ratio of GI50 for mouse HT22 cells to GI50 for human SH-SY5Y cells; assay type: toxicity; details: HT22 cells and SH-SY5Y cells, read-out: RatioGI50
# [12] = tested on: SH-SY5Y; assay: Potency index, ratio of 5-Fu GI50 to test compound GI50 for human SH-SY5Y cells; assay type: functional
# [13] = Selectivity index, ratio of GI50 for mouse HT22 cells to GI50 for human AGS cells; assay type: toxicity; details: HT22 cells and AGS cells, read-out: RatioGI50
# [14] = tested on: AGS; assay: Cell cycle arrest in human AGS cells assessed as accumulation at G0/G1 phase at 0.25 uM after 24 hrs by propidium iodide staining based flow cytometry (reference value: 52.87%); assay type: functional; summary of the method: as §2
# [15] = tested on: AGS; assay: Cell cycle arrest in human AGS cells assessed as accumulation at S phase at 0.25 uM after 24 hrs by propidium iodide staining based flow cytometry (reference value: 37.94%); assay type: functional; summary of the method: as §2
# [16] = tested on: AGS; assay: Cell cycle arrest in human AGS cells assessed as accumulation at G2/M phase at 0.25 uM after 24 hrs by propidium iodide staining based flow cytometry (reference value: 9.18%); assay type: functional; summary of the method: as §2
# [17] = tested on: AGS; assay: Cell cycle arrest in human AGS cells assessed as accumulation at G0/G1 phase at 0.5 uM after 24 hrs by propidium iodide staining based flow cytometry (reference value: 52.87%); assay type: functional; summary of the method: as §2
# [18] = tested on: AGS; assay: Cell cycle arrest in human AGS cells assessed as accumulation at S phase at 0.5 uM after 24 hrs by propidium iodide staining based flow cytometry (reference value: 37.94%); assay type: functional; summary of the method: as §2
# [19] = tested on: AGS; assay: Cell cycle arrest in human AGS cells assessed as accumulation at G2/M phase at 0.5 uM after 24 hrs by propidium iodide staining based flow cytometry (reference value: 9.18%); assay type: functional; summary of the method: as §2
# [20] = tested on: AGS; assay: Cell cycle arrest in human AGS cells assessed as accumulation at G0/G1 phase at 1 uM after 24 hrs by propidium iodide staining based flow cytometry (reference value: 52.87%); assay type: functional; summary of the method: as §2
# [21] = tested on: AGS; assay: Cell cycle arrest in human AGS cells assessed as accumulation at S phase at 1 uM after 24 hrs by propidium iodide staining based flow cytometry (reference value: 37.94%); assay type: functional; summary of the method: as §2
# [22] = tested on: AGS; assay: Cell cycle arrest in human AGS cells assessed as accumulation at G2/M phase at 1 uM after 24 hrs by propidium iodide staining based flow cytometry (reference value: 9.18%); assay type: functional; summary of the method: as §2
# [23] = tested on: AGS; assay: Cell cycle arrest in human AGS cells assessed as accumulation at G0/G1 phase at 2 uM after 24 hrs by propidium iodide staining based flow cytometry (reference value: 52.87%); assay type: functional; summary of the method: as §2
# [24] = tested on: AGS; assay: Cell cycle arrest in human AGS cells assessed as accumulation at S phase at 2 uM after 24 hrs by propidium iodide staining based flow cytometry (reference value: 37.94%); assay type: functional; summary of the method: as §2
# [25] = tested on: AGS; assay: Cell cycle arrest in human AGS cells assessed as accumulation at G2/M phase at 2 uM after 24 hrs by propidium iodide staining based flow cytometry (reference value: 9.18%); assay type: functional; summary of the method: as §2
# [26] = tested on: AGS; assay: Induction of apoptosis in human AGS cells assessed as viable cells at 0.25 uM after 24 hrs by Annexin V-FITC/propidium iodide-double staining based flow cytometry (reference value: 69.90%); assay type: functional; details: read-out: Activity
# [27] = tested on: AGS; assay: Induction of apoptosis in human AGS cells assessed as early apoptotic cells at 0.25 uM after 24 hrs by Annexin V-FITC/propidium iodide-double staining based flow cytometry (reference value: 12.80%); assay type: functional
# [28] = tested on: AGS; assay: Induction of apoptosis in human AGS cells assessed as late apoptotic cells at 0.25 uM after 24 hrs by Annexin V-FITC/propidium iodide-double staining based flow cytometry (reference value: 16.90%); assay type: functional
# [29] = tested on: AGS; assay: Induction of apoptosis in human AGS cells assessed as necrotic cells at 0.25 uM after 24 hrs by Annexin V-FITC/propidium iodide-double staining based flow cytometry (reference value: 0.40%); assay type: functional
# [30] = tested on: AGS; assay: Induction of apoptosis in human AGS cells assessed as viable cells at 0.5 uM after 24 hrs by Annexin V-FITC/propidium iodide-double staining based flow cytometry (reference value: 69.90%); assay type: functional; details: read-out: Activity
# [31] = tested on: AGS; assay: Induction of apoptosis in human AGS cells assessed as early apoptotic cells at 0.5 uM after 24 hrs by Annexin V-FITC/propidium iodide-double staining based flow cytometry (reference value: 12.80%); assay type: functional
# [32] = tested on: AGS; assay: Induction of apoptosis in human AGS cells assessed as late apoptotic cells at 0.5 uM after 24 hrs by Annexin V-FITC/propidium iodide-double staining based flow cytometry (reference value: 16.90%); assay type: functional
# [33] = tested on: AGS; assay: Induction of apoptosis in human AGS cells assessed as necrotic cells at 0.5 uM after 24 hrs by Annexin V-FITC/propidium iodide-double staining based flow cytometry (reference value: 0.40%); assay type: functional
# [34] = tested on: AGS; assay: Induction of apoptosis in human AGS cells after 24 hrs by Annexin V-FITC/propidium iodide-double staining based flow cytometry; assay type: functional, cell-based
# [35] = tested on: AGS; assay: Cell cycle arrest in human AGS cells assessed as accumulation at G2/M phase after 24 hrs by propidium iodide staining based flow cytometry; assay type: functional; summary of the method: as §2
compound,measurement,setting,value
COc1ccc(N(C)c2nc(Cl)nc3c2ncn3Cc2cc(OC)c(OC)c(OC)c2)cc1,GI50,[1],41 µM
same,GI50,[2],3 µM
same,GI50,[3],85 µM
same,inhibition,[4],12%
COc1ccc(Cn2cnc3c(Cl)ncnc32)cc1OC,GI50,[1],> 50 µM
same,GI50,[2],> 100 µM
same,GI50,[3],> 100 µM
O=c1[nH]cc(F)c(=O)[nH]1 [FLUOROURACIL],GI50,[1],19 µM
same,GI50,[2],12 µM
same,GI50,[3],25 µM
COc1cc2c(c(OC)c1OC)-c1ccc(OC)c(=O)cc1[C@@H](NC(C)=O)CC2 [COLCHICINE],GI50,[1],0.02 µM
same,GI50,[2],0.04 µM
same,GI50,[3],0.04 µM
same,Activity,[5],1.2%
same,Activity,[6],12.58%
same,Activity,[7],86.22%
COc1ccc(N(C)c2nc(Cl)nc3c2ncn3Cc2cc(OC)cc(OC)c2)cc1,GI50,[1],42 µM
same,GI50,[2],> 100 µM
same,GI50,[3],69 µM
COc1cc(Cn2cnc3c(Cl)nc(Cl)nc32)cc(OC)c1,GI50,[1],4.6 µM
same,GI50,[2],1.7 µM
same,GI50,[3],3.8 µM
same,CC50 at 48 h,[8],> 100 µM
same,inhibition,[4],13%
COc1ccc(Cn2cnc3c(N(C)c4ccc(OC)cc4)ncnc32)cc1,GI50,[1],> 100 µM
same,GI50,[2],27 µM
same,GI50,[3],> 100 µM
COc1ccc(Cn2cnc3c(Cl)nc(Cl)nc32)cc1,GI50,[1],36 µM
same,GI50,[2],7.7 µM
same,GI50,[3],19 µM
same,inhibition,[4],25%
COc1ccc(N(C)c2ncnc3c2ncn3Cc2ccc(OC)c(OC)c2)cc1,GI50,[1],> 100 µM
same,GI50,[2],0.43 µM
same,GI50,[3],> 100 µM
same,CC50 at 48 h,[8],> 100 µM
same,RatioGI50,[9],>230
same,RatioGI50,[10],>230
same,selectivity ratio,[11],230
same,RatioGI50,[12],28
same,inhibition,[4],18%
COc1ccc(N(C)c2nc(Cl)nc3c2ncn3Cc2ccc(OC)c(OC)c2)cc1,GI50,[1],27 µM
same,GI50,[2],7.3 µM
same,GI50,[3],56 µM
same,inhibition,[4],25%
COc1ccc(Cn2cnc3c(Cl)ncnc32)cc1,GI50,[1],> 50 µM
same,GI50,[2],> 50 µM
same,GI50,[3],29 µM
COc1ccc(Cn2cnc3c(Cl)nc(Cl)nc32)cc1OC,GI50,[1],7 µM
same,GI50,[2],5.5 µM
same,GI50,[3],11 µM
same,inhibition,[4],22%
COc1cc(Cn2cnc3c(Cl)ncnc32)cc(OC)c1OC,GI50,[1],> 50 µM
same,GI50,[2],> 100 µM
same,GI50,[3],> 50 µM
COc1ccc(N(C)c2ncnc3c2ncn3Cc2cc(OC)cc(OC)c2)cc1,GI50,[1],42 µM
same,GI50,[2],> 100 µM
same,GI50,[3],> 100 µM
COc1cc(Cn2cnc3c(Cl)nc(Cl)nc32)cc(OC)c1OC,GI50,[1],4.3 µM
same,GI50,[2],9.6 µM
same,GI50,[3],9.4 µM
same,inhibition,[4],13%
COc1ccc(N(C)c2ncnc3[nH]cnc23)cc1,GI50,[1],> 100 µM
same,GI50,[2],> 100 µM
same,GI50,[3],> 100 µM
COc1ccc(Cn2cnc3c(N(C)c4ccc(OC)cc4)nc(Cl)nc32)cc1,GI50,[1],> 100 µM
same,GI50,[2],31 µM
same,GI50,[3],> 100 µM
COc1ccc(N(C)c2ncnc3c2ncn3Cc2cc(OC)c(OC)c(OC)c2)cc1,GI50,[1],> 100 µM
same,GI50,[2],0.26 µM
same,GI50,[3],> 100 µM
same,CC50 at 48 h,[8],23 µM
same,RatioGI50,[9],>230
same,RatioGI50,[10],>230
same,selectivity ratio,[11],88
same,RatioGI50,[12],46
same,inhibition,[4],20%
COc1ccc(N(C)c2nc(Cl)nc3[nH]cnc23)cc1,GI50,[1],> 100 µM
same,GI50,[2],> 100 µM
same,GI50,[3],30 µM
COc1ccc(N(C)c2ncnc3c2ncn3C)cc1,GI50,[1],> 100 µM
same,GI50,[2],> 100 µM
same,GI50,[3],> 100 µM
COc1cc(Cn2cnc3c(Cl)ncnc32)cc(OC)c1,GI50,[1],> 100 µM
same,GI50,[2],> 100 µM
same,GI50,[3],> 100 µM
COc1ccc(N(C)c2nc(Cl)nc3c2ncn3C)cc1,GI50,[1],2.3 µM
same,GI50,[2],3.4 µM
same,GI50,[3],0.26 µM
same,CC50 at 48 h,[8],> 100 µM
same,selectivity ratio,[11],23
same,selectivity ratio,[13],430
same,Activity,[14],50.11%
same,Activity,[15],39.78%
same,Activity,[16],10.11%
same,Activity,[17],47.34%
same,Activity,[18],39.98%
same,Activity,[19],12.68%
same,Activity,[20],36.62%
same,Activity,[21],38.2%
same,Activity,[22],25.18%
same,Activity,[23],21.64%
same,Activity,[24],14.87%
same,Activity,[25],63.49%
same,viability at 0.25 µM,[26],63.5%
same,Activity,[27],10.45%
same,Activity,[28],23.8%
same,Activity,[29],2.25%
same,viability at 0.5 µM,[30],59.2%
same,Activity,[31],12.35%
same,Activity,[32],27.6%
same,Activity,[33],0.85%
same,Activity,[34],Dose-dependent effect
same,Activity,[35],Dose-dependent effect
same,inhibition,[4],41%
